Measurements gathered from unrelated publications.
Lines come from different studies, so protocols differ.
Target: MAP kinase-interacting serine/threonine-protein kinase 1 (MKNK1, Homo sapiens, UniProt Q9BUB5)

SMILES	assay	setting	remaining binding [%]
CS(=O)(=O)c1cc(C2(NC(=O)c3cncc4c3cnn4-c3ccc(F)cc3)CC2)ccn1	cell-free assay, competition with immobilised ligand	1 µM	47
N#Cc1ccccc1CSc1nnc2c(n1)[nH]c1ccccc12	binding, competition with immobilised ligand	10 µM	98
N[C@H]1CCN(c2nccc(-c3cnn4ncccc34)n2)C1	binding	1 µM	90
C=CC(=O)N1CCC(C(=O)NCC(=O)N2CCN(c3nc(-c4cnc(N)nc4C(F)F)nc(N4CCOCC4)n3)CC2)CC1	binding, competition with immobilised ligand	1 µM	83
CCS(=O)(=O)c1cc2cc(C[C@@](O)(CC(C)(C)c3ccc(F)cc3C(N)=O)C(F)(F)F)[nH]c2cn1	cell-free assay, competition with immobilised ligand	1 µM	46
c1cnn2ncc(-c3ccnc(N4CCC45COC5)n3)c2c1	binding	1 µM	53
COc1cc(-c2cn(C3CCc4c(F)cccc4N(CC(F)(F)F)C3=O)nn2)ccc1-n1cnc(C)c1 (stereo not shown)	cell-free assay, competition with immobilised ligand	1 µM	87
C[C@@H]1CN(c2ccc3ncc(-c4ccc5[nH]nc(C6CC6)c5c4)n3n2)C[C@H](C)O1	binding, competition with immobilised ligand	0.5 µM	94
O=C(c1ccc(Nc2ncc(Cl)c(-c3cc4ccccc4s3)n2)cc1)N1CCC(N2CCCC2)CC1	binding, competition with immobilised ligand	1 µM	24
COc1cnc(Nc2cccc(S(N)(=O)=O)c2)nc1N1CCN(c2ccccc2)C(=O)C1	binding, competition with immobilised ligand	1 µM	98
C[C@H]1CCN(c2nccc(-c3cnn4ncccc34)n2)C1	binding	1 µM	59
O=C(NCCCN1CCOCC1)c1ccc(Nc2nccc(-c3cc4ccccc4s3)n2)cc1	binding, competition with immobilised ligand	1 µM	43
F[C@@H]1CCN(c2nccc(-c3cnn4ncccc34)n2)C1	binding	1 µM	100
COc1ncc2cc3ccccc3nc2c1C#N	cell-free assay, competition with immobilised ligand	5 µM	96
C[C@@H]1CN(c2cc(-c3n[nH]c4ccc(OC5(C)CC5)cc34)ncn2)C[C@H](C)O1	cell-free assay, competition with immobilised ligand	0.1 µM	67
O=C(Nc1c[nH]nc1C(=O)NC1CCNCC1)c1cc(F)cc(F)c1	binding, competition with immobilised ligand	1 µM	100
CO[C@@H](C)c1c(Nc2ccc([C@H](N(C)C(=O)C3CCS(=O)(=O)CC3)C(F)(F)F)cc2)cnc2cc(Cl)nn12	cell-free assay, competition with immobilised ligand	1 µM	100
COc1ccnn2ncc(-c3ccnc(N(C)C)n3)c12	binding	1 µM	95
NS(=O)(=O)c1cc(NC(=O)Cc2ccccc2)ccc1Oc1cccc(Cl)c1	cell-free assay, competition with immobilised ligand	1 µM	79
CN(CCCC(F)(F)F)c1nccc(-c2cnn3ncccc23)n1	binding	1 µM	100
FC(F)(F)Oc1cccc(-c2cnc3ccc(-c4ccncc4)nn23)c1	cell-free assay, competition with immobilised ligand	5 µM	71
CS(=O)(=O)N1CCCC(NC(=O)[C@H](CCC2CCCCC2)NC(=O)c2ccc(CNC(=O)c3cnc4ccccn34)cc2)C1 (stereo partly shown)	cell-free assay, competition with immobilised ligand	0.1 µM	100
Cc1cnc(Nc2ccc(C(=O)N3CCC(N4CCCC4)CC3)cc2)nc1-c1cc2ccccc2s1	binding, competition with immobilised ligand	1 µM	48
CSc1cccnc1N1CCN(Cc2nc3ccccc3[nH]2)CC1	cell-free assay, competition with immobilised ligand	1 µM	98
CC(C)(C)c1ccc(-c2nc(CBr)nn2-c2cccc(O)c2)cc1	cell-free assay, competition with immobilised ligand	10 µM	57
